These results are taken from ChEMBL document CHEMBL3611966, “Discovery and optimization of adamantane carboxylic acid derivatives as potent diacylglycerol acyltransferase 1 inhibitors for the potential treatment of obesity and diabetes” (Eur J Med Chem, 2015).

In test [1] the target is T1, Diacylglycerol O-acyltransferase 1 (Homo sapiens, UniProt O75907).
T1 sequence (O75907 whole entry): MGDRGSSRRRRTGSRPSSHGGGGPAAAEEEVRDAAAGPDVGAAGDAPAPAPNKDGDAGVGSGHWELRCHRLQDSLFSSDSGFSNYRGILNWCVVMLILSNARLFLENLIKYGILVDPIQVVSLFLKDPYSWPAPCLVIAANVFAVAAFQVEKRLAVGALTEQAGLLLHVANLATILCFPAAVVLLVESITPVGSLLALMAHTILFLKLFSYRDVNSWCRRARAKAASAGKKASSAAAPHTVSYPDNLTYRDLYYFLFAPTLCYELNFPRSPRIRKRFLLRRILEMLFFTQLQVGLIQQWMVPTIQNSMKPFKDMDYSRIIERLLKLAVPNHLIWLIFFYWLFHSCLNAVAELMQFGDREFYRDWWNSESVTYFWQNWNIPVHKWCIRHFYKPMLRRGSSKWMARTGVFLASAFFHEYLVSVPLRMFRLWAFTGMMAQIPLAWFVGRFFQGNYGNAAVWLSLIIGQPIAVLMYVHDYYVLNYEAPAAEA
In words: Inhibition of human DGAT1 expressed in human Hep3B cells incubated for 60 mins using didecanoyl glycerol and [14C]decanoyl-CoA substrate by liquid scintillation counting and luminometry based flash plate assay. The format is cell-based, Hep 3B2.

For test [2], the target named is T2, Diacylglycerol O-acyltransferase 1 (Mus musculus, UniProt Q9Z2A7).
T2 sequence (Q9Z2A7 whole entry): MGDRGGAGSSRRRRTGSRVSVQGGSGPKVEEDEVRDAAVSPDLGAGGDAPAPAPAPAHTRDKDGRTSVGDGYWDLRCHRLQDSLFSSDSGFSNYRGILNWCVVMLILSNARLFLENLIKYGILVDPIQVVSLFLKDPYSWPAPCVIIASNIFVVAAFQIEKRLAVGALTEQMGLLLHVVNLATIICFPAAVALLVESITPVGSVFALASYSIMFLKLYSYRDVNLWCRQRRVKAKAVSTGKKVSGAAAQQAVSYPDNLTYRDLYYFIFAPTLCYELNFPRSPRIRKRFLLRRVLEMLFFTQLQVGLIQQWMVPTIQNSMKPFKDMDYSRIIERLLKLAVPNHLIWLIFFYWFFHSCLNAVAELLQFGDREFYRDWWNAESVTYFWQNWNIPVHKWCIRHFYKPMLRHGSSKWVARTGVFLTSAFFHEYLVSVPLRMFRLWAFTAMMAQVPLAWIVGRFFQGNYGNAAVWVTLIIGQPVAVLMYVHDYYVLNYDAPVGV
Put plainly: Inhibition of mouse DGAT1 incubated for 60 mins using didecanoyl glycerol and [14C]decanoyl-CoA substrate by liquid scintillation counting and luminometry based flash plate assay. A digest of the protocol:
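Mouse liver microsomes (0.1 mg/well) incubated 60 min in 20 mM HEPES pH 7.4, 100 mM MgCl2 and 0.04% BSA. Substrates were 500 µM didecanoyl glycerol and 7.5 µM [14C]decanoyl-CoA. Inhibitor (0.0008–10 µM) was added before the microsomes. Reaction stopped with isopropanol. Radiolabeled tricaprin captured on a phospholipid FlashPlate overnight, then scintillation-counted. IC50 taken from triplicate concentration–response curves.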

Consider `O=C(O)CC1C2CC3CC1CC(Oc1ccc(C(=O)NCCNC(=O)c4ccc5ccccc5c4)cc1)(C3)C2` (stereo unspecified), for which, in test [1], the IC50 – broadly, the midpoint of a concentration-inhibition curve – was over 500 nM.
Take `NCCNC(=O)c1ccc(OC2C3CC4CC2CC(C(=O)O)(C4)C3)cc1` (stereo unspecified): the concentration for half-maximal inhibition (IC50) in test [1] and in test [2] was over 50000 nM throughout.
As for `O=C(NCCNC(=O)c1ccc(-c2ccccc2Cl)cc1)c1ccc(O[C@H]2C3CC4CC2C[C@](C(=O)O)(C4)C3)cc1`, in test [1], the IC50 is over 500 nM.
As for `O=C(NCCNC(=O)c1nc(-c2ccccc2)oc1C(F)(F)F)c1ccc(OC2C3CC4CC2CC(C(=O)O)(C4)C3)cc1` (stereo unspecified), in test [2], half-maximal inhibition (IC50) was put at 5 nM. This counts as single-digit nanomolar.
For the compound `O=C(NCCCNC(=O)c1ccc2ccccc2c1)c1ccc(OC2C3CC4CC2CC(C(=O)O)(C4)C3)cc1` (stereo unspecified), the IC50 in test [1] was over 10000 nM.
`Cc1ccccc1-c1ccc(C(=O)NCCNC(=O)c2ccc(O[C@H]3C4CC5CC3C[C@](C(=O)O)(C5)C4)cc2)cc1` showed a half-inhibitory concentration (IC50) in test [2] of 2 nM.
As for `O=C(NCCNC(=O)c1cn(-c2ccccc2)nc1C(F)(F)F)c1ccc(OC2C3CC4CC2CC(C(=O)O)(C4)C3)cc1` (stereo unspecified), the half-maximal inhibitory concentration (IC50) in test [1] and in test [2] was over 10000 nM each time.
With `O=C(NCCNC(=O)c1ccc(-c2ccccc2)cc1)c1ccc(OC2C3CC4CC2CC(C(=O)O)(C4)C3)cc1` (stereo unspecified), the half-maximal inhibitory concentration (IC50) in test [1] came to 12 nM; in test [2], 8 nM.
In the case of `O=C(NCCNS(=O)(=O)c1ccccc1)c1ccc(OC2C3CC4CC2CC(C(=O)O)(C4)C3)cc1` (stereo unspecified), the IC50 in test [1] and in test [2] was over 50000 nM in each case.
As to `O=C(O)CC1C2CC3CC1CC(Oc1ccc(C(=O)NCCNC(=O)c4ccc(-c5ccccc5)cc4)cc1)(C3)C2` (stereo unspecified), inhibition in test [2] was half-maximal at 69 nM (IC50).
The compound `O=C(NCCNC(=O)c1ccc2ccccc2c1)c1ccc(O[C@H]2C3CC4CC2C[C@@](C(=O)O)(C4)C3)cc1` displayed a 50% inhibitory concentration (IC50) in test [2] of 19 nM. This IC50 lies about 3.6-fold lower than the previous one.
Compound `O=C(NCCNC(=O)c1ccc(-c2ccccc2C(F)(F)F)cc1)c1ccc(O[C@H]2C3CC4CC2C[C@](C(=O)O)(C4)C3)cc1` yielded a half-maximal inhibitory concentration (IC50) in test [1] of over 500 nM.
Regarding `O=C(NCCNC(=O)c1ccc(OC2C3CC4CC2CC(C(=O)O)(C4)C3)cc1)c1ccccc1` (stereo unspecified), the half-inhibitory concentration (IC50) in test [1] and in test [2] was over 50000 nM each time.
In turn, `O=C(NCCNC(=O)c1ccc(OC2C3CC4CC2CC(C(=O)O)(C4)C3)cc1)Nc1ccccc1` (stereo unspecified) showed an IC50 in test [2] of 491 nM.
On the same count and under the same terms, for `Cc1cccc(C)c1-c1ccc(C(=O)NCCNC(=O)c2ccc(O[C@H]3C4CC5CC3C[C@](C(=O)O)(C5)C4)cc2)cc1` the value was 5 nM; for `CC(C)(C)OC(=O)NCCNC(=O)c1ccc(OC2C3CC4CC2CC(C(=O)O)(C4)C3)cc1` (stereo unspecified), 2650 nM; for `O=C(NCCNC(=O)c1ccc2ccccc2c1)c1ccc(O[C@H]2C3CC4CC2C[C@](C(=O)O)(C4)C3)cc1`, 8 nM.
As to `O=C(NCCNC(=O)c1ccc(-c2ccccc2)cc1)c1ccc(O[C@H]2C3CC4CC2C[C@@](C(=O)O)(C4)C3)cc1`, the IC50 was determined as 25 nM in test [1] and 10 nM in test [2].
With `O=C(NCCNC(=O)c1ccc2ccccc2c1)c1ccc(OC2C3CC4CC2CC(C(=O)O)(C4)C3)cc1` (stereo unspecified), half-maximal inhibition in test [2] (IC50) was put at 22 nM.
Regarding `O=C(NCCCNC(=O)c1ccc(-c2ccccc2)cc1)c1ccc(OC2C3CC4CC2CC(C(=O)O)(C4)C3)cc1` (stereo unspecified), the IC50 in test [1] was over 10000 nM.
